Screening results: PubChem BioAssay, several laboratories
CHOP inh – blocks CHOP induction under ER stress; CHO-K1 CHOP-promoter luciferase, tunicamycin-induced, 15-18 h; inhibition, % at 10 µM; 220,000 compounds, 3.8% hits; AID 2732;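 active = compounds that reduced the stress-induced luciferase reporter signal by more than about 70% of percent inhibition, limit read from the data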;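 also: 0% = tunicamycin plus vehicle and 100% = wells without tunicamycin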
A1 inh – inhibitors of the anti-apoptotic protein A1, read as caspase activation; MEF A1-2A-BIM cells, Caspase-Glo 3/7 luminescence, 3 h; percent of clofoctol response, vehicle zero; caspase activation, % (test concentration not listed); 330,000 compounds, 0.066% hits; AID 2462;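 active = over half of replicate activation scores above 10%, or exactly half above 10 with the replicate mean above 10; inconclusive = replicate mean below 10 yet half the replicates above 10; inactive = over half of replicates below 10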
UPR CHOP act – activators of apoptotic arm of unfolded protein response (CHOP); 330,000 compounds, 0.34% hits; CHO-CHOP luciferase reporter, UPR activation, luminescence; percent of tunicamycin response over DMSO baseline; activation, % at 10 µM;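 active = at 10 µM dose, activation of 40% or more, normalized to positive control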;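 also: 100% = tunicamycin at 10 µg/mL and 0% = DMSO alone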
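System: CHO CHOP reporter cells. Amount: 500 cells per well. Buffer or medium: F12 medium, 10% FBS. Compound dosing: one dose, 10 µM in 0.5% DMSO. Incubation: 6 h compound exposure at 37 °C after overnight seeding. Technique: Steady-Glo luciferase luminescence. Benchmarks: tunicamycin and DMSO controls.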
UPR XBP1 act – adaptive UPR (XBP1) activation | CHO-XBP1 luciferase reporter, IRE1-XBP1 UPR activation, luminescence; percent of tunicamycin response, DMSO as zero | 330,000 compounds, 0.33% hits | activation, % at 20 µM | AID 463104;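 active = versus positive control, 20 µM dose yields 30% or more activation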;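 also: 100% = tunicamycin at 10 µg/mL and 0% = DMSO only wells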
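Material – CHO cell line with stable XBP1 luciferase reporter · Buffer or medium – F12 plus 10% FBS · Compound – single point, 20 µM final compound, 1% DMSO · Schedule – 16-18 h cell attachment at 37 °C, then 6 h compound exposure · Signal – Steady-Glo luminescence read · Benchmarks – high control tunicamycin 10 µg/mL final, low control DMSO vehicle only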
CHOP confirm – confirmation of CHOP induction inhibitors; shares compounds with CHOP inh; inhibition, % at 10 µM; 2,100 compounds, 45% hits; CHO-CHOP promoter luciferase reporter, tunicamycin-induced, luminescence;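 active = mean of three repeat readings of reporter signal inhibition above a set limit, cut at about 70% in these data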;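 also: 0% = tunicamycin plus vehicle and 100% = wells lacking tunicamycin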
Numbers without * were called inactive; ? = inconclusive; . = no result shown. This excerpt belongs to a sample that is enriched for hits.

SMILES | CHOP inh | A1 inh | UPR CHOP act | UPR XBP1 act | CHOP confirm
Cc1cccc(N(C(=O)c2snc(C(N)=O)c2N)C(C(=O)NCC2CCCO2)c2ccc(N(C)C)cc2)c1 (configuration not stated) | . | 1 | 0 | -2 | .
CCc1cc(SC#N)cc(CC)c1NC(=O)CCl | 97* | 0 | 4 | 1 | 43
CCCn1c(SCC(=O)c2ccc3c(c2)NC(=O)CO3)nc2ccccc21 | 103* | 0 | 2 | 0 | 5
Cc1ccc(Nc2nc(N)c([N+](=O)[O-])c(NCc3ccco3)n2)cc1 | 101* | 0 | 6 | 5 | 24
COCCn1c(SCC(=O)NNC(=O)c2ccc(OC)c(OC)c2)nc2ccccc2c1=O | 10 | 1 | -1 | -2 | .
COC(=O)c1ccccc1NC(=O)c1ccc(COc2ccccc2)o1 | 23 | -1 | 1 | -1 | .
C=CCSc1n[nH]c(-c2ccc(OCCC)cc2)n1 | 49 | 0 | 2 | 2 | .
Cc1sc(NC(=O)c2ccco2)c(C(c2ccc(F)cc2)N2CCN(C)CC2)c1C (configuration not stated) | 39 | -1 | 1 | 1 | .
CC(OC(=O)c1oc2ccccc2c1COc1ccccc1)C(N)=O (configuration not stated) | 19 | 1 | 1 | 0 | .
Cc1ccc(NC(=O)O/N=C/c2c(C)nn(C(C)(C)C)c2C)cc1Cl | 99* | 1 | -10 | -11 | 120*
Nc1nc(-c2ccc(Br)s2)c(Br)s1 | 98* | 0 | 4 | 2 | 11
Clc1nssc1=Nc1ccc(Br)cc1 | 106* | . | . | . | 131*
CSc1nc(N)c(C#N)c(-c2ccc(Cl)cc2)c1C#N | 36 | 0 | -4 | -1 | .
CCc1ccc2c(c1)C1(NN=C(c3cccc4ccccc34)S1)C(=O)N2 (configuration not stated) | 104* | 0 | 95* | 7 | 63
Cc1ccc(-c2nnn3c2nc(NC(C)C)c2ccccc23)cc1 | . | 1 | 2 | 6 | .
CCc1ccccc1NC(=O)N1CCc2ccccc21 | 9 | 0 | 4 | -4 | .
O=C1c2cccc3c([N+](=O)[O-])ccc(c23)C(=O)N1c1ccccn1 | 101* | -1 | -6 | -8 | 84*
CC(C)(C)c1ccc(CN2N=Nc3ccccc3S2(=O)=O)cc1 | 108* | 0 | -5 | -5 | 124*
COc1ccc(-c2c3c(nc4sc5c(=O)[nH]c(C)nc5c24)CCC3)cc1 | 113* | 0 | 3 | 12 | 24
O=C(COC(=O)c1ccc([N+](=O)[O-])o1)Nc1ccc(N2CCOCC2)cc1 | . | 2 | 0 | 3 | .
Cc1ccc(C(=O)Oc2oc(-c3ccco3)nc2C=Nc2ccc(Cl)cc2)cc1 | 101* | 1 | 31 | 7 | 0
Cc1ccc2c(c1)c1nnc(SCC(=O)Nc3ccccc3C(F)(F)F)nc1n2CC(=O)O | 21 | 1 | -1 | -3 | .
CCN1CCN(Cc2ccc(NC(=O)c3cc(NC(=O)N4CCNC4=O)cc(OC)c3)cc2C(F)(F)F)CC1 | 10 | -1 | -1 | 2 | .
Cc1sc2ncnc(SCC(=O)NCC(C)C)c2c1C | 19 | ? | 0 | -1 | .
COc1ccc(Cc2c(N)nc(C)nc2N)cc1 | 14 | 0 | 0 | -2 | .
SMILES | CHOP inh | A1 inh | UPR CHOP act | UPR XBP1 act | CHOP confirm
CCOC(=O)c1c(NC(=O)C[n+]2ccccc2)sc2c1CCCC2 | 42 | 0 | -2 | 0 | .
COc1ccc(C(=O)NC(=O)Nc2cc(C)ccn2)cc1 | 105* | -7 | -9 | -9 | 103*
C/C(=N\N=C1\NC(=O)C(CC(=O)Nc2ccc(Cl)cc2)S1)c1ccco1 (configuration not stated) | 29 | 0 | 1 | -2 | .
O=C(COC(=O)CNS(=O)(=O)c1cccc(Br)c1)Nc1ccccc1Sc1ccccc1 | 96* | 1 | 2 | 1 | 8
O=C1c2cccc3c([N+](=O)[O-])ccc(c23)C(=O)N1c1ccc(Cl)cn1 | 109* | 3 | 16 | -6 | 51
CCCCc1ccc(NC(=S)NCc2cccc(OC)c2)cc1 | 102* | 1 | -1 | 1 | 19
O=S1(=O)CCOC[C@H](CC2CCCCC2)N1Cc1ccc(Cl)cc1 | . | 0 | 1 | 7 | .
O=C(Nc1ccc(OCC(F)(F)C(F)F)c(C(F)(F)F)c1)c1ccccc1 | . | 0 | 2 | 3 | .
CN(C(=S)NC(=O)c1ccccc1Br)C1CCCCC1 | -25 | 0 | 0 | -1 | .
CCOc1cc(/C=N/NC(=O)COc2cccc(C)c2)ccc1OC(=O)c1cccs1 | 106* | 2 | 4 | 8 | 94*
Cc1cc(NC(=O)c2ccccc2)no1 | . | -3 | 6 | -4 | .
CN(C)S(=O)(=O)c1ccc2c(c1)C(CC(=O)O)NC2=O (configuration not stated) | 22 | -1 | 2 | -4 | .
CCCCc1ccc(NC(=S)Nc2ccc(Cl)c(S(=O)(=O)N(C)C)c2)cc1 | 105* | -1 | . | . | 83*
OC(c1ccc(OCc2ccccc2)cc1)c1nnc(-c2ccccc2)o1 (configuration not stated) | 97* | -1 | -2 | -3 | -33
COC(=O)Nc1ccc(S(=O)(=O)Nc2ccc(C)cc2)cc1 | 14 | . | . | . | .
O=P(O)(O)CP(=O)(O)O | -2 | . | 0 | 1 | .
CC(C)Cc1ccc(C(C)C(=O)Nc2nccs2)cc1 (configuration not stated) | 96* | 1 | 0 | 0 | 94*
Cc1ccc(S(=O)(=O)/N=C2/C=C(Sc3ncn[nH]3)C(=O)c3ccccc32)cc1 | 108* | -3 | . | . | 108*
COc1ccc(CNC(=O)C2CCN(C(=O)Cc3ccccc3)CC2)cc1 | . | -1 | 1 | -2 | .
Cc1cc(C(=O)COC(=O)c2ccccc2O)c(C)n1Cc1cccs1 | 109* | -8 | -8 | -6 | 111*
COc1ccccc1NS(=O)(=O)c1cccc(C(=O)NCC(C)(C)N2CCOCC2)c1 | . | 1 | -2 | -3 | .
O=C(CCSc1ccccc1)NC1CCCCCC1 | 12 | 1 | 6 | -1 | .
NC(=O)c1ccc(C(F)(F)F)n(Cc2c(Cl)cccc2Cl)c1=O | 102* | 2 | -1 | 0 | 112*
FC(F)(F)c1cccc(NC(=S)N2CCN(c3cccc(C(F)(F)F)c3)CC2)c1 | 107* | 0 | -1 | -1 | 116*
